Data reported in ChEMBL document CHEMBL5058577, “EUbOPEN Chemogenomics Library 2 (Multiplex)” (2022).

System: U2OS
Assay: Multiplex assay against U2OS
Format: toxicity, cell-based
Conditions: human
How it was run: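 At seeding, live cells were stained with Hoechst33342, BioTracker Green Microtubule Cytoskeleton Dye, MitoTracker Red and Annexin V Alexa Fluor 680. After compound addition they were imaged on a CQ1 microscope at 37°C and 5% CO2, and CellPathfinder machine-learning gating sorted them into Hoechst high-intensity objects or normal cells, with normal cells further split into healthy, pyknosed or fragmented nuclei and pyknosed cells into mitotic or apoptotic. Tubulin, mitochondrial-mass and membrane-permeability phenotypes are given as per cents of cells with healthy nuclei.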

[1] = 12 h, 1 µM, compound concentration 1 uM, replicate 1
[2] = 12 h, 1 µM, compound concentration 1 uM, replicate 2
[3] = 12 h, 10 µM, compound concentration 10 uM, replicate 1
[4] = 12 h, 10 µM, compound concentration 10 uM, replicate 2
[5] = 24 h, 1 µM, compound concentration 1 uM, replicate 1
[6] = 24 h, 1 µM, compound concentration 1 uM, replicate 2
[7] = 24 h, 10 µM, compound concentration 10 uM, replicate 1
[8] = 24 h, 10 µM, compound concentration 10 uM, replicate 2
[9] = 48 h, 1 µM, compound concentration 1 uM, replicate 1
[10] = 48 h, 1 µM, compound concentration 1 uM, replicate 2
[11] = 48 h, 10 µM, compound concentration 10 uM, replicate 1
[12] = 48 h, 10 µM, compound concentration 10 uM, replicate 2

## Cc1cnc(-c2cc(N3CCN(C(=O)CCS(C)(=O)=O)CC3)ncc2Cl)c(C)c1
[1]
  Population Apoptotic (%): 86%
  Population Fragmented Nuclei (%): 37%
  Population Healthy Nuclei (%): 54%
  Population Hoechst High Intensity Objects (%): 2%
  Population Membrane Permeable-Phenotype (%): 10%
  Population Mitochondria Different-Phenotype (%): 1%
  Population Mitotic Cells (%): 13%
  Population Normal (%): 97%
  Population Pyknosed Nuclei (%): 8%
  Population Tubulin-Different-Phenotype (%): 2%
  Total Cell Count: 183
[2]
  Population Apoptotic (%): 100%
  Population Fragmented Nuclei (%): 18%
  Population Healthy Nuclei (%): 73%
  Population Hoechst High Intensity Objects (%): 1%
  Population Mitochondria Different-Phenotype (%): 7%
  Population Mitotic Cells (%): 0%
  Population Normal (%): 98%
  Population Tubulin-Different-Phenotype (%): 7%
  Total Cell Count: 111
[3]
  Population Apoptotic (%): 85%
  Population Fragmented Nuclei (%): 24%
  Population Healthy Nuclei (%): 67%
  Population Hoechst High Intensity Objects (%): 1%
  Population Membrane Permeable-Phenotype (%): 4%
  Population Mitochondria Different-Phenotype (%): 3%
  Population Mitotic Cells (%): 14%
  Population Normal (%): 98%
  Population Pyknosed Nuclei (%): 8%
  Population Tubulin-Different-Phenotype (%): 1%
  Total Cell Count: 258
[4]
  Population Apoptotic (%): 75%
  Population Fragmented Nuclei (%): 17%
  Population Healthy Nuclei (%): 73%
  Population Membrane Permeable-Phenotype (%): 20%
  Population Mitochondria Different-Phenotype (%): 7%
  Population Mitotic Cells (%): 25%
  Population Pyknosed Nuclei (%): 9%
  Population Tubulin-Different-Phenotype (%): 15%
  Total Cell Count: 88
[5]
  Population Apoptotic (%): 80%
  Population Fragmented Nuclei (%): 30%
  Population Healthy Nuclei (%): 62%
  Population Hoechst High Intensity Objects (%): 2%
  Population Membrane Permeable-Phenotype (%): 5%
  Population Mitochondria Different-Phenotype (%): 3%
  Population Mitotic Cells (%): 20%
  Population Normal (%): 97%
  Population Pyknosed Nuclei (%): 6%
  Population Tubulin-Different-Phenotype (%): 2%
  Total Cell Count: 220
[6]
  Population Apoptotic (%): 90%
  Population Fragmented Nuclei (%): 17%
  Population Healthy Nuclei (%): 75%
  Population Membrane Permeable-Phenotype (%): 8%
  Population Mitochondria Different-Phenotype (%): 5%
  Population Mitotic Cells (%): 10%
  Population Pyknosed Nuclei (%): 7%
  Population Tubulin-Different-Phenotype (%): 8%
  Total Cell Count: 136
[7]
  Population Apoptotic (%): 80%
  Population Fragmented Nuclei (%): 20%
  Population Healthy Nuclei (%): 74%
  Population Hoechst High Intensity Objects (%): 2%
  Population Membrane Permeable-Phenotype (%): 4%
  Population Mitochondria Different-Phenotype (%): 2%
  Population Mitotic Cells (%): 20%
  Population Normal (%): 97%
  Population Pyknosed Nuclei (%): 4%
  Population Tubulin-Different-Phenotype (%): 0%
  Total Cell Count: 309
[8]
  Population Apoptotic (%): 85%
  Population Fragmented Nuclei (%): 21%
  Population Healthy Nuclei (%): 64%
  Population Hoechst High Intensity Objects (%): 0%
  Population Membrane Permeable-Phenotype (%): 18%
  Population Mitochondria Different-Phenotype (%): 1%
  Population Mitotic Cells (%): 14%
  Population Normal (%): 99%
  Population Pyknosed Nuclei (%): 13%
  Population Tubulin-Different-Phenotype (%): 7%
  Total Cell Count: 103
[9]
  Population Apoptotic (%): 78%
  Population Fragmented Nuclei (%): 29%
  Population Healthy Nuclei (%): 63%
  Population Hoechst High Intensity Objects (%): 0%
  Population Membrane Permeable-Phenotype (%): 3%
  Population Mitochondria Different-Phenotype (%): 2%
  Population Mitotic Cells (%): 21%
  Population Normal (%): 99%
  Population Pyknosed Nuclei (%): 7%
  Population Tubulin-Different-Phenotype (%): 1%
  Total Cell Count: 325
[10]
  Population Apoptotic (%): 95%
  Population Fragmented Nuclei (%): 15%
  Population Healthy Nuclei (%): 73%
  Population Hoechst High Intensity Objects (%): 1%
  Population Membrane Permeable-Phenotype (%): 4%
  Population Mitochondria Different-Phenotype (%): 5%
  Population Mitotic Cells (%): 5%
  Population Normal (%): 98%
  Population Pyknosed Nuclei (%): 10%
  Population Tubulin-Different-Phenotype (%): 3%
  Total Cell Count: 184
[11]
  Population Apoptotic (%): 94%
  Population Fragmented Nuclei (%): 11%
  Population Healthy Nuclei (%): 80%
  Population Hoechst High Intensity Objects (%): 1%
  Population Membrane Permeable-Phenotype (%): 4%
  Population Mitochondria Different-Phenotype (%): 2%
  Population Mitotic Cells (%): 5%
  Population Normal (%): 98%
  Population Pyknosed Nuclei (%): 7%
  Population Tubulin-Different-Phenotype (%): 2%
  Total Cell Count: 485
[12]
  Population Apoptotic (%): 100%
  Population Fragmented Nuclei (%): 22%
  Population Healthy Nuclei (%): 71%
  Population Hoechst High Intensity Objects (%): 3%
  Population Membrane Permeable-Phenotype (%): 13%
  Population Mitochondria Different-Phenotype (%): 7%
  Population Mitotic Cells (%): 0%
  Population Normal (%): 96%
  Population Pyknosed Nuclei (%): 5%
  Population Tubulin-Different-Phenotype (%): 7%
  Total Cell Count: 141
